Here are results for 26 molecules from ChEMBL document CHEMBL1129793, “Quantitative structure-activity relationships for the in vitro antimycobacterial activity of pyrazinoic acid esters” (J Med Chem, 1996).

SMILES strings stand for the structures.

Data set [1] in a line: Partition coefficient (logP). The settings on record: octanol/water. The format is physicochemical.
In data set [2] the test system is Mycobacterium tuberculosis. Put plainly: In vitro activity against Mycobacterium tuberculosis (ATCC 27294). The format is functional. The method, boiled down: (§1)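 Broth macrodilution MIC. Cultures were grown in modified Middlebrook 7H10 broth (agar and malachite green omitted) with 10% OADC and 0.05% Tween 80, shaken at 37 °C for 3 days, then diluted in 7H10 broth to 1 Klett unit/mL. Test agents were dissolved in water or DMSO and filter-sterilised, then serially diluted 2-fold in 7H10 broth at pH 5.8. Tubes were shaken at 37 °C for 7–10 days, with a drug-free control. MIC was the lowest concentration with no visible turbidity, expressed in mmol/L.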

The test system of data set [3] is Mycobacterium tuberculosis. Put plainly: In vitro activity against Mycobacterium tuberculosis (ATCC 35801). The format is functional. Put shortly: as §1
Data set [4] deals with Mycobacterium avium. Put plainly: In vitro activity against Mycobacterium avium (MAC-101). The format is functional. The method, boiled down:
as §1

For data set [5], the system named is Mycobacterium tuberculosis. Put plainly: In vitro activity against Mycobacterium tuberculosis (ATCC 35828). The format is functional. Put shortly:
as §1

The test system of data set [6] is Mycobacterium avium. Put plainly: In vitro activity against Mycobacterium avium (ATCC 49601). The format is functional. The method, boiled down: as §1
A short description of data set [7]: T1/2 in equine serum. The settings on record: horse. In kind it is ADME, organism-based, Equus caballus. The method, boiled down: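 Ester from a 1 mg/mL stock was mixed with 5% aqueous equine serum in 0.01 M KH2PO4, pH 7.2. Remaining ester was measured by isocratic reverse-phase HPLC (80% acetonitrile/20% 0.1 M sodium acetate, pH 5.0), with UV detection at 265 nm against a standard curve. Half-life is the time to 50% conversion to the acid.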

A further data set has as its system Mycobacterium kansasii. Put plainly: in vitro activity against Mycobacterium kansasii (SWK). The format is functional. The method, boiled down:
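M. kansasii clinical isolate SWK was grown 3 days at 37 °C with shaking in modified Middlebrook 7H10 broth with 10% OADC and 0.05% Tween 80, then diluted. It was tested in serial 2-fold dilutions in 7H10 broth at pH 5.8, shaken at 37 °C for 7–10 days, with a drug-free control. MIC was the lowest concentration giving no visible turbidity, expressed in mmol/L.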

For the molecule `CCCCCCCC(C)(CCCCC)OC(=O)c1cnc(Cl)cn1` (stereo not drawn), in data set [1], the logP came to 6.96. The “Log 1/MMIC” value in data set [2] came to 2.249; in data set [3], 1.948; in the data set with Mycobacterium avium [4] it was 0.744; in data set [5], 1.647; in the data set on Mycobacterium avium [6], 0.744. The molecule also returned a half-life in data set [7] of 3170 min.
With `CCCCOC(=O)c1cnc(Cl)cn1`, in data set [1], the lipophilicity (logP) is 2.21. For the same molecule, the “Log 1/MMIC” value is 2.934 in data set [2]; 3.633 in data set [3]; 0.526 in the data set on Mycobacterium avium [4]; 2.633 in data set [5]; 0.225 with Mycobacterium avium [6]; 2.33 with Mycobacterium kansasii. In addition, in data set [7], the half-life was 5.5 min.
Turning to `CCCCCCCCC(C)(CCCC)OC(=O)c1cnc(Cl)cn1` (stereo not drawn), the logP in data set [1] was 7.05. Also, the “Log 1/MMIC” value in the data set with Mycobacterium avium [4] was 0.744; in data set [5], 1.647; in the data set with Mycobacterium avium [6] it was 0.744; with Mycobacterium kansasii it was 1.346. This molecule returned a half-life in data set [7] of 1140 min.
In data set [1], `CCCCCCCCCOC(=O)c1cnc(C)cn1` came in with a logP of 4.46. Further, the “Log 1/MMIC” value came out at 2.422 in data set [2]; 2.422 in data set [3]; 0.616 with Mycobacterium avium [4]; 0.917 in the data set with Mycobacterium avium [6]; 2.121 with Mycobacterium kansasii. The molecule further displayed a half-life in data set [7] of 1 min.
Regarding `CCCCCCCCC(C)(C)OC(=O)c1cnc(Cl)cn1`, in data set [1], the logP was 5.51. Further, the “Log 1/MMIC” value is 1.592 in data set [2]; 2.796 in data set [3]; 0.388 with Mycobacterium avium [4]; 1.592 in data set [5]; 0.388 in the data set with Mycobacterium avium [6]; 2.194 with Mycobacterium kansasii. This molecule also came in with a half-life in data set [7] of 957 min.
In data set [1], `CCCCCCC(C)(C)OC(=O)c1cnc(Cl)cn1` gave a logP of 4.39. For the same molecule, the “Log 1/MMIC” value came to 3.057 in data set [2]; 1.852 in data set [3]; 0.648 in the data set on Mycobacterium avium [4]; 3.057 in data set [5]; 0.648 in the data set with Mycobacterium avium [6]; 2.455 with Mycobacterium kansasii. In addition, the half-life in data set [7] was determined as 510 min.
`CCCCCCC(C)(CCCCCC)OC(=O)c1cnc(Cl)cn1`: the logP in data set [1] came out at 7.08. The “Log 1/MMIC” value in data set [2] stood at 3.152; in data set [3], 2.851; in the data set on Mycobacterium avium [4], 0.744; in data set [5], 2.851; with Mycobacterium avium [6], 1.346; in the data set on Mycobacterium kansasii, 2.249. The half-life in data set [7] was found to be 1080 min.
On to `CCCCCC(C)OC(=O)c1cnc(Cl)cn1` (stereo not drawn), for which, in data set [1], the logP came to 3. Moreover, the “Log 1/MMIC” value is listed as 3.631 in data set [2]; 2.711 in data set [3]; 0.904 in the data set on Mycobacterium avium [4]; 3.631 in data set [5]; 0.904 in the data set on Mycobacterium avium [6]; 3.313 with Mycobacterium kansasii. Further, the half-life in data set [7] turned out to be 16.2 min.
Molecule `CCCCCC(C)(CCCCC)OC(=O)c1cnc(Cl)cn1` gave a logP in data set [1] of 5.82. Further, the “Log 1/MMIC” value stood at 0.708 with Mycobacterium avium [4], 1.31 in data set [5], 0.708 in the data set with Mycobacterium avium [6] and 1.611 in the data set with Mycobacterium kansasii. The molecule also showed a half-life in data set [7] of 360 min.
With `CCCCCCC(C)(CCCC)OC(=O)c1cnc(Cl)cn1` (stereo not drawn), the logP in data set [1] was 5.93. Moreover, the “Log 1/MMIC” value in data set [3] is recorded as 1.611; in the data set with Mycobacterium avium [4], 0.106; in data set [5], 1.31; in the data set with Mycobacterium avium [6], 0.106; in the data set on Mycobacterium kansasii, 1.912. For the same molecule, the half-life in data set [7] came to 648 min.
For the molecule `CCCCCCCCC(CC)OC(=O)c1cnc(Cl)cn1` (stereo not drawn), in data set [1], the logP is 5.99. The “Log 1/MMIC” value in data set [2] was determined as 3.097; in data set [3], 2.495; with Mycobacterium avium [4], 0.087; in data set [5] it was 2.495; in the data set with Mycobacterium avium [6], 0.087; in the data set on Mycobacterium kansasii, 3.398. Also, the half-life in data set [7] came out at 9 min.
Turning to `CCCCCC(C)(CCCC)OC(=O)c1cnc(Cl)cn1` (stereo not drawn), the logP in data set [1] stood at 5.3. For the same molecule, the “Log 1/MMIC” value in data set [2] came out at 1.893; in data set [3], 1.592; in the data set with Mycobacterium avium [4], 0.087; with Mycobacterium avium [6] it was 0.087; in the data set on Mycobacterium kansasii it was 1.291. In addition, the half-life in data set [7] was 390 min.
Molecule `CCCCCCCCCCCOC(=O)c1cnc(Cl)cn1` gave a logP in data set [1] of 5.98. Further, the “Log 1/MMIC” value in data set [2] was 3.097; in data set [3], 2.796; with Mycobacterium avium [4], 1.291; in data set [5] it was 2.796; in the data set with Mycobacterium avium [6], 1.592; with Mycobacterium kansasii, 3.717. In addition, the half-life in data set [7] was 6 min.
In the case of `CCCCCCCCCCOC(=O)c1cnc(Cl)cn1`, in data set [1], the lipophilicity (logP) worked out at 5.48. For the same molecule, the “Log 1/MMIC” value in data set [3] worked out at 3.077; in the data set on Mycobacterium avium [4] it was 0.97; with Mycobacterium avium [6], 1.271; with Mycobacterium kansasii, 2.776. The same molecule displayed a half-life in data set [7] of 1.9 min.
`CCCCCCC(C)(CCCCC)OC(=O)c1cnc(Cl)cn1` (stereo not drawn) registered a logP in data set [1] of 6.45. Moreover, the “Log 1/MMIC” value was 2.232 in data set [2]; 0.726 with Mycobacterium avium [4]; 1.329 in data set [5]; 0.726 in the data set on Mycobacterium avium [6]; 1.63 in the data set with Mycobacterium kansasii. Further, in data set [7], the half-life worked out at 1410 min.
In data set [1], `CCCCCCC(CCCCCC)OC(=O)c1cnc(Cl)cn1` had a logP of 7.04. The “Log 1/MMIC” value in data set [2] stood at 3.135; in the data set on Mycobacterium avium [4], 1.329; in the data set on Mycobacterium avium [6] it was 0.726; with Mycobacterium kansasii, 2.834. For the same molecule, the half-life in data set [7] was 60 min.
In data set [1], `CCCCCCCC(C)(CCCC)OC(=O)c1cnc(Cl)cn1` (stereo not drawn) showed a logP of 6.44. Besides, the “Log 1/MMIC” value was 1.63 in data set [2]; 1.931 in data set [3]; 0.124 in the data set with Mycobacterium avium [4]; 0.124 with Mycobacterium avium [6]; 1.329 with Mycobacterium kansasii. Also, the half-life in data set [7] came to 600 min.
Molecule `CCCCCCCCOC(=O)c1cnc(Cl)cn1` gave a logP in data set [1] of 4.48. Moreover, the “Log 1/MMIC” value in data set [2] was 3.654; in the data set on Mycobacterium avium [4] it was 1.228; in the data set on Mycobacterium avium [6], 1.228; with Mycobacterium kansasii, 3.955. Besides, the half-life in data set [7] was 1.3 min.
As to `CCCCCOC(=O)c1cnc(Cl)cn1`, the logP in data set [1] stood at 2.73. In addition, the “Log 1/MMIC” value in data set [2] was found to be 3.581; in data set [3], 2.961; in the data set on Mycobacterium avium [4], 0.854; in data set [5] it was 3.262; in the data set on Mycobacterium avium [6], 0.854; in the data set on Mycobacterium kansasii, 3.882. In data set [7], this molecule came in with a half-life of 3.2 min.
With `CCOC(=O)c1cnc(Cl)cn1`, the logP in data set [1] came out at 1.19. Also, the “Log 1/MMIC” value in data set [2] was found to be 2.271; in the data set on Mycobacterium avium [4] it was 0.164; in data set [5], 1.067; in the data set on Mycobacterium avium [6] it was 0.164; in the data set on Mycobacterium kansasii, 1.97. The molecule further registered a half-life in data set [7] of 110 min.
The molecule `CCCCCCC(C)OC(=O)c1cnc(Cl)cn1` (stereo not drawn) registered a lipophilicity (logP) in data set [1] of 3.63. Also, the figures for the “Log 1/MMIC” value in the data set on Mycobacterium avium [4], with Mycobacterium avium [6] and with Mycobacterium kansasii were 0.927, 0.927 and 3.035, respectively. The half-life in data set [7] worked out at 28.2 min.
In data set [1], `CCCCCCCCCCCC(C)OC(=O)c1cnc(Cl)cn1` (stereo not drawn) came in with a logP of 6.25. The “Log 1/MMIC” value is given as 2.232 in data set [2]; 2.834 in data set [3]; 0.124 in the data set with Mycobacterium avium [4]; 2.834 in data set [5]; 1.027 with Mycobacterium avium [6]; 3.754 in the data set with Mycobacterium kansasii. Besides, the half-life in data set [7] was 50 min.
In the case of `O=C(OCc1ccccc1)c1cnc(Cl)cn1`, the logP in data set [1] was found to be 2.39. Moreover, the “Log 1/MMIC” value in data set [3] is listed as 2.697; in the data set on Mycobacterium avium [4] it was 1.493; with Mycobacterium avium [6] it was 1.794; in the data set on Mycobacterium kansasii, 2.396. In data set [7], this molecule came in with a half-life of 5 min.
Molecule `CCCOC(=O)c1cnc(Cl)cn1` gave a logP in data set [1] of 1.67. For the same molecule, the “Log 1/MMIC” value in data set [2] amounted to 3.524; in data set [3], 3.825; in the data set on Mycobacterium avium [4], 1.098; in the data set with Mycobacterium avium [6] it was 1.098; in the data set on Mycobacterium kansasii, 2.904. In addition, in data set [7], the half-life was 18.7 min.
`CCCCCCCOC(=O)c1cnc(Cl)cn1` had a logP in data set [1] of 3.87. The “Log 1/MMIC” value in data set [2] was 3.631; in the data set with Mycobacterium avium [4], 1.506; in the data set on Mycobacterium avium [6], 1.205; in the data set with Mycobacterium kansasii, 3.932. Moreover, in data set [7], the half-life was 3.2 min.
For the molecule `CCC(C)(CC)OC(=O)c1cnc(Cl)cn1`, the lipophilicity (logP) in data set [1] was found to be 2.74. Also, the “Log 1/MMIC” value is 1.482 in data set [2]; 1.482 in data set [3]; -0.023 in the data set with Mycobacterium avium [4]; 1.783 in data set [5]; -0.023 in the data set with Mycobacterium avium [6]; 2.084 in the data set with Mycobacterium kansasii. In addition, in data set [7], the half-life came out at 1020 min.
